Measurements as given in publication PMC8662605 (Molecular Biology and Evolution, 2021).

Assays:
[1] = tested on: 172K mutant of the white-faced saki Tas2R16; test: functional heterologous cell expression assay, calcium mobilization, mutagenesis; format: cell-based, white-faced saki (Pithecia pithecia); settings: for EC50: 172K mutant of white-faced saki Tas2R16
In short: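 Saki Tas2R16 (wild-type, or the reverse 172K mutant made by site-directed mutagenesis) was expressed from HSV-tagged pcDNA5/FRT vectors, transiently transfected into HEK293 cells stably expressing chimeric Gα16-gust44. Calcium mobilisation on bitter stimulation was recorded on a fluorescence plate reader. EC50 came from nonlinear sigmoidal dose–response fits with variable slope. Cell-surface receptor expression was measured by imaging cytometry.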

[2] = tested on: white-faced saki Tas2R16 (wild-type, 172N); format: cell-based, white-faced saki (Pithecia pithecia)
human Tas2R16 = target: T1, human Tas2R16 (Homo sapiens, UniProt Q9NYV7); format: cell-based
T1 sequence (Q9NYV7 1-291): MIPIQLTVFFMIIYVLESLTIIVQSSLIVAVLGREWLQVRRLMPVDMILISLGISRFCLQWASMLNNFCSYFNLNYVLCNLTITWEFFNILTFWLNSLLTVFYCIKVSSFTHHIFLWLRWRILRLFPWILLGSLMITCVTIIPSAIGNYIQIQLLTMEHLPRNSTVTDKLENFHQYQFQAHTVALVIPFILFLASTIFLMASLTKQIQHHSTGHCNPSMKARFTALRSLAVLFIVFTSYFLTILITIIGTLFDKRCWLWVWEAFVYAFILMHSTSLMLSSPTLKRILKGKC

[3] = 172K saki mutant versus wild-type (172N)

Row | EC50 [2] | EC50 (human Tas2R16) | Structure (SMILES) | EC50 [1] | fold increased EC50 value compared with the wild-type [1, 3] | sensitivity compared with the wild-type [1, 3]
1 | 500 ± 40 µM | – | O=Cc1ccccc1O[C@@H]1O[C@H](CO)[C@@H](O)[C@H](O)[C@H]1O [helicin] | 890 ± 110 µM | ~2 fold | about 50%
2 | 510 ± 30 µM | 490 ± 80 µM | OCc1ccccc1O[C@@H]1O[C@H](CO)[C@@H](O)[C@H](O)[C@H]1O [salicin] | 1120 ± 190 µM | – | about 50%
